Activity calls are given as the source filed them. The rule behind the calls is not given here.
Tests used:
P388 [1] = assay: Compound was tested against P388 leukemia at % increase in life span (ILS) in mice at 15 mg/kg dosage.; format: functional; settings: Mus musculus
How it was run: (§1)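 Male DBA/2J mice, 10 per group, inoculated ip on day 0 with 10^6 freshly harvested leukemia cells. Compound given ip in equal doses on days 1, 5 and 9; controls received saline ip on the same days. Highest dose set 10% below the acute LD10. %ILS = 100 × (treated − control)/control, using median life span per group; value reported at highest nontoxic dose.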

Rattus norvegicus [2] = organism: Rattus norvegicus; assay: Cardiotoxicity by a neonatal rat heart myocyte assay; format: toxicity
How it was run: (§2)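 Neonatal rat heart myocytes exposed to drug for 1 h. Read-out is the ATP/protein ratio relative to untreated control myocytes. IC50 is the 1-h concentration that reduces this ratio to 50% of control.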

Tumor cell line = assay: An average for IC50 values in the two solid tumor cell lines.; format: functional, cell-based
[3] = Toxicity ratio determined by the quotient of IC50 values in the myocytes divided by the average value in the three tumor lines.; format: functional
How it was run: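 Ratio is the myocyte cardiotoxicity IC50 (1-h exposure, ATP/protein ratio versus untreated myocytes) divided by the mean IC50 in sensitive L1210 and the two human tumor lines, measured with continuous exposure.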

[4] = An average for IC50 values in the two solid tumor cell lines and sensitive L1210 leukemia cell line.; format: functional, cell-based
B16 [5] = assay: Compound was tested against sc B16 melanoma at % tumor growth inhibition(TGI) in mice at 4 mg/kg dosage.; format: functional; settings: Mus musculus, route subcutaneous, read-out: TGI
L1210 [6] = assay: Compound was tested against L1210 leukemia at % increase in life span (ILS) in mice at 5 mg/kg dosage.; format: functional; settings: Mus musculus; how it was run: as §1
P388 [7] = assay: Compounds was tested against P388 leukemia at % increase in life span (ILS) in mice at 4.5 mg/kg dosage.; format: functional; settings: Mus musculus; how it was run: as §1
WiDr [8] = assay: Tested against WiDr colon (sensitive) in the sulforhodamine B assay.; format: functional, cell-based; settings: Homo sapiens
How it was run: (§3)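 Sulforhodamine B assay. Cells plated at 50 000/well; drug added on day 2 at 10^1–10^-5 μg/mL in half-log steps from DMSO stock diluted in PBS, final DMSO ≤0.1%. After 8-day exposure at 37 °C, cells fixed with TCA at 4 °C for 1 h and stained 30 min with 0.4% SRB. Dye solubilized in 10 mM Tris and OD read at 564 nm. Six wells per concentration; IC50 averaged.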

WiDr [9] = assay: Compound was tested against WiDr colon carcinoma (resistant) in the sulforhodamine B assay.; format: functional, cell-based; settings: Homo sapiens; how it was run: as §3
A549 [10] = assay: Compound was tested against A549 lung cancer cell line in the sulforhodamine B assay.; format: functional, cell-based; settings: Homo sapiens; how it was run: as §3
B16 [11] = assay: Compound was tested against sc B16 melanoma cell line in mice at 15 mg/kg dosage.; format: functional; settings: Mus musculus, route subcutaneous, read-out: TGI
L1210 [12] = assay: Inhibitory activity against sensitive L1210 cell lines; format: functional, cell-based; settings: Mus musculus
L1210 [13] = assay: Compound was tested against L1210 leukemia cell line in mice at 15 mg/kg dosage.; format: functional; settings: Mus musculus; how it was run: as §1
MCF7 [14] = assay: Tested against […] breast carcinoma (doxorubicin resistant) cell line in the sulforhodamine B assay.; format: functional, cell-based; settings: Homo sapiens; how it was run: as §3
MCF7 [15] = assay: Tested against […] breast carcinoma (mitoxantrone resistant)cell line in the sulforhodamine B assay.; format: functional, cell-based; settings: Homo sapiens; how it was run: as §3
P388 [16] = assay: Compound was tested against P388 leukemia cell line in mice at 15 mg/kg dosage.; format: functional; settings: Mus musculus; how it was run: as §1
WiDr [17] = assay: Compound was tested against WiDr colon carcinoma (resistant)cell line in the sulforhodamine B assay.; format: functional, cell-based; settings: Homo sapiens; how it was run: as §3
WiDr [18] = assay: Compound was tested against WiDr colon (sensitive) cell line in the sulforhodamine B assay.; format: functional, cell-based; settings: Homo sapiens; how it was run: as §3
MCF7 [19] = assay: Tested against […] breast carcinoma (sensitive) cell line in the sulforhodamine B assay.; format: functional, cell-based; settings: Homo sapiens; how it was run: as §3
A549 [20] = assay: Compound tested against A549 lung carcinoma in the sulforhodamine B assay.; format: functional, cell-based; settings: Homo sapiens; how it was run: as §3
UACC-375 = assay: Inhibitory activity against […] cell line; format: functional, cell-based; settings: Homo sapiens
L1210 [21] = assay: Inhibitory activity against resistant murine leukemia L1210 cell lines.; format: functional, cell-based; settings: Mus musculus
L1210 [22] = assay: Compound was tested against L1210 leukemia at % increase in life span (ILS) in mice at 8 mg/kg dosage; Not active; format: functional, organism-based; design: dose 8 mg/kg; settings: Mus musculus
OVCAR-3 = assay: Inhibitory activity against OVCAR-3 cell line; format: functional, cell-based; settings: Homo sapiens
WiDr [23] = assay: Compound tested against WiDr colon carcinoma (resistant) in the sulforhodamine B assay.; format: functional, cell-based; settings: Homo sapiens; how it was run: as §3
WiDr [24] = assay: Compound tested against WiDr colon (sensitive) in the sulforhodamine B assay.; format: functional, cell-based; settings: Homo sapiens; how it was run: as §3
A549 [25] = assay: Tested against A549 lung carcinoma in the sulforhodamine B assay.; format: functional, cell-based; settings: Homo sapiens; how it was run: as §3
B16 [26] = assay: Compound were tested against sc B16 melanoma at % tumor growth inhibition(TGI) in mice at 3 mg/kg dosage.; format: functional; settings: Mus musculus, route subcutaneous, read-out: TGI
P388 [27] = assay: Compound was tested against P388 leukemia at % increase in life span (ILS) in mice at 3 mg/kg dosage.; format: functional; settings: Mus musculus; how it was run: as §1
WiDr [28] = assay: Tested against WiDr colon carcinoma (resistant) in the sulforhodamine B assay.; format: functional, cell-based; settings: Homo sapiens; how it was run: as §3
P388 [29] = assay: Compound was tested against P388 leukemia at % increase in life span (ILS) in mice at 15 mg/kg dosage; Not active at highest dose tested (% ILS<25); format: functional, organism-based; design: dose 15 mg/kg; settings: Mus musculus
Rattus norvegicus [30] = organism: Rattus norvegicus; assay: Compound was tested for Cardiotoxicity by a neonatal rat heart myocyte assay.; format: functional; how it was run: as §2
[31] = test system: neonatal heart myocytes (Rattus norvegicus); assay: Cardio toxicity was measured.
B16 [32] = assay: Compound was tested against sc B16 melanoma at % tumor growth inhibition(TGI) in mice at 3.2 mg/kg dosage.; format: functional; settings: Mus musculus, route subcutaneous, read-out: TGI
L1210 [33] = assay: Compound was tested against L1210 leukemia at % increase in life span (ILS) in mice at 1.6 mg/kg dosage.; format: functional; settings: Mus musculus; how it was run: as §1
P388 [34] = assay: Compound was tested against P388 leukemia at % increase in life span (ILS) in mice at 1.6 mg/kg dosage.; format: functional; settings: Mus musculus; how it was run: as §1
A549 [35] = assay: Compound was tested against A549 lung carcinoma cell line in the sulforhodamine B assay.; format: functional, cell-based; settings: Homo sapiens; how it was run: as §3
WiDr [36] = assay: Compound tested against WiDr colon carcinoma (resistant)cell line in the sulforhodamine B assay.; format: functional, cell-based; settings: Homo sapiens; how it was run: as §3
B16 [37] = assay: Compound was tested against sc B16 melanoma at % tumor growth inhibition(TGI) in mice at 6 mg/kg dosage; no palpable tumor; format: functional; settings: Mus musculus, route subcutaneous, read-out: TGI
L1210 [38] = assay: Compound was tested against L1210 leukemia at % increase in life span (ILS) in mice at 8 mg/kg dosage.; format: functional; settings: Mus musculus; how it was run: as §1
P388 [39] = assay: Compound was tested against P388 leukemia at % increase in life span (ILS) in mice at 5 mg/kg dosage.; format: functional; settings: Mus musculus; how it was run: as §1

| IC50 (UACC-375) | IC50 (L1210 [21]) | IC50 (OVCAR-3) | Structure (SMILES) | IC50 (Rattus norvegicus [2]) | IC50 (Tumor cell line) | Toxicity ratio [3] | IC50 [4] | IC50 (WiDr [8]) | IC50 (L1210 [12]) | IC50 (MCF7 [14]) | IC50 (MCF7 [15]) | IC50 (MCF7 [19]) | IC50 (A549 [25]) | IC50 (WiDr [28]) | other results |
| --- | --- | --- | --- | --- | --- | --- | --- | --- | --- | --- | --- | --- | --- | --- | --- |
|  |  |  | CN(C)CCN1C(=O)c2cccc3cc(N)cc(c23)C1=O [AMONAFIDE] | 48400 nM | 2110 nM | 30 | 1610 nM |  |  |  |  |  |  |  | ILS at 15 mg/kg (P388 [1]): 88% |
|  |  |  | COc1cccc2c1C(=O)c1c(O)c3c(c(O)c1C2=O)C[C@@](O)(C(=O)CO)C[C@@H]3O[C@H]1C[C@H](N)[C@H](O)[C@H](C)O1 [DOXORUBICIN] | 10200 nM | 74 nM |  | 61 nM | 53 nM |  |  |  |  |  |  | inhibition in vivo at 4 mg/kg (B16 [5]): 120%; ILS at 5 mg/kg (L1210 [6]): 210%; ILS at 4.5 mg/kg (P388 [7]): 113%; IC50 (WiDr [9]): 130 nM |
|  |  |  | CN(C)CCN1C(=O)c2cccc3cc4ccccc4c(c23)C1=O [AZONAFIDE] | 1980 nM | 64 nM | 44 | 45 nM |  | 7 nM | 70 nM | 20 nM | 18 nM |  |  | IC50 (A549 [10]): 10 nM; inhibition in vivo at 15 mg/kg (B16 [11]): 74%; ILS at 15 mg/kg (L1210 [13]): 72%; ILS at 15 mg/kg (P388 [16]): 79%; IC50 (WiDr [17]): 94 nM; IC50 (WiDr [18]): 13 nM |
| 31 nM | 1.3 nM | 31 nM | CN(C)CCOc1ccc2c3c(c4ccccc4cc13)C(=O)N(CCN(C)C)C2=O | 5440 nM | 31 nM | 262 | 21 nM |  | 0.2 nM | 8.9 nM | 3.9 nM | 3.9 nM |  |  | IC50 (A549 [20]): 0.58 nM; ILS (L1210 [22]): inactive; IC50 (WiDr [23]): 10 nM; IC50 (WiDr [24]): 2.4 nM |
| 141 nM | 27 nM | 217 nM | Cc1ccc2c3c(c4ccccc4cc13)C(=O)N(CCN(C)C)C2=O |  | 179 nM | 8.1 |  |  | 6.8 nM |  |  |  |  |  | ILS (P388 [29]): inactive; IC50 (Rattus norvegicus [30]): 989 nM; IC50 [31]: 989 nM |
|  |  |  | O=C1c2c(O)ccc(O)c2C(=O)c2c(NCCNCCO)ccc(NCCNCCO)c21 [MITOXANTRONE] | 7740 nM | 27 nM | 368 | 21 nM | 8.1 nM | 9.7 nM | 72 nM | 41 nM | 8.7 nM | 3.1 nM | 488 nM | inhibition in vivo at 3.2 mg/kg (B16 [32]): 130%; ILS at 1.6 mg/kg (L1210 [33]): 150%; ILS at 1.6 mg/kg (P388 [34]): 200% |
| 416 nM | 416 nM | 416 nM | CN(C)CCN1C(=O)c2ccc(I)c3cc4ccccc4c(c23)C1=O | 43700 nM | 416 nM | 105 | 416 nM |  | 416 nM | 30 nM | 10 nM | 11 nM |  |  | IC50 (A549 [35]): 10 nM; IC50 (WiDr [18]): 65 nM; IC50 (WiDr [36]): 620 nM |

| Structure (SMILES) | IC50 (UACC-375) | IC50 (L1210 [21]) | IC50 (OVCAR-3) | IC50 (Rattus norvegicus [2]) | IC50 (Tumor cell line) | Toxicity ratio [3] | IC50 [4] | IC50 (WiDr [8]) | IC50 (L1210 [12]) | IC50 (MCF7 [14]) | IC50 (MCF7 [15]) | IC50 (MCF7 [19]) | IC50 (A549 [25]) | IC50 (WiDr [28]) | other results |
| --- | --- | --- | --- | --- | --- | --- | --- | --- | --- | --- | --- | --- | --- | --- | --- |
| CN(C)CCNc1ccc2c3c(c4ccccc4cc13)C(=O)N(CCN(C)C)C2=O | 11 nM | 0.04 nM | 63 nM | 4190 nM | 37 nM | 171 | 25 nM | 1.7 nM | 0.04 nM | 14 nM | 1.9 nM | 1 nM | 0.43 nM | 14 nM | inhibition in vivo at 3 mg/kg (B16 [26]): 66%; ILS at 3 mg/kg (P388 [27]): 44% |
| CCOc1ccc2c3c(c4ccccc4cc13)C(=O)N(CCN(C)C)C2=O | 19 nM | 6.7 nM | 0.8 nM | 1780 nM | 10 nM | 192 | 9.3 nM | 17 nM | 8 nM | 18 nM | 14 nM | 11 nM | 2.9 nM | 63 nM | inhibition in vivo at 6 mg/kg (B16 [37]): > 100%; ILS at 8 mg/kg (L1210 [38]): 100%; ILS at 5 mg/kg (P388 [39]): 55% |
